Screens from PubChem.
IMP-1 inh-1 – inhibitors of Pseudomonas aeruginosa IMP-1 metallo-beta-lactamase | AID 1556 | purified IMP-1, nitrocefin hydrolysis, epi-absorbance fluorescence | inhibition, % at 5.6 µM | 0.45% of 290,000 active;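 active = inhibition above the mean plus 3 SD of all compounds in the same screening run, cut at about 4.5% in these data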;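 also: 0% = IMP-1 with DMSO and 100% = DMSO wells lacking enzyme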
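Test system: recombinant IMP-1 enzyme, purified / Medium: HEPES buffer pH 7.1 with ZnSO4 and Brij 35 / Doses: single dose, 5.6 µM / Times: 25 °C, 15 min preincubation, 25 min reaction / Detection: Epi-absorbance via hydrolysed-nitrocefin quenching of white-plate fluorescence, 480/530 nm, EDTA stop / Evaluation: percent inhibition from optical density relative to buffer-blank wells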
proCasp7 act – activates human procaspase-7, counter-screen for procaspase-3 activators | recombinant procaspase-7, Ac-DEVD-pNA absorbance 405 nm; D23A/D198A/D206A triple mutant, cannot self-cleave; scale: DMSO 0, 5 µM enzyme 100 | 0.093% of 330,000 active | activation, % at 8.5 µM;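 active = percent activation above the screen-wide mean plus 3 SD, cut at about 25% in these data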
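System: Procaspase-7 triple mutant (PC-7 D3A); measure: % activation from two-timepoint absorbance difference, scaled to controls; times: 1 h compound preincubation, 2 h substrate cleavage, 25 °C; also added: Ac-DEVD-pNA substrate, 400 µM as added; measured by: Epi-absorbance of released pNA at 405 nm, two timepoints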
PolyA inhibitor – blocks polyadenylation in yeast reporter cells; S. cerevisiae SKY197-pL101 polyadenylation reporter, beta-gal luminescence; efflux-impaired pdr1/pdr3 knockout yeast; score 100 = 6 SD above DMSO; activity score, % at 12 µM; 0.02% of 300,000 active; AID 1875;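 active = lowest replicate activity score at least 50, where 100 means six control SD above control mean; inconclusive = lowest score under 50 but half or more replicates reach 50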;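 also: yeast exposed to compound for 9 h at 30 °C; higher score means more reporter readthrough which indicates perturbed polyadenylation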
proCasp3 act – procaspase-3 (human) activation; recombinant procaspase-3 D3A, Ac-DEVD-pNA absorbance 405 nm; 0.11% of 330,000 active; P42574; activation, % at 8.5 µM;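 active = activation above the mean of all tested compounds plus 3 SD, cut at about 21% in these data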;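 also: 0% = DMSO alone and 100% = DMSO wells spiked with extra 5 µM PC-3 D3A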
Target sequence (P42574 whole entry D9A/D28A/D175A): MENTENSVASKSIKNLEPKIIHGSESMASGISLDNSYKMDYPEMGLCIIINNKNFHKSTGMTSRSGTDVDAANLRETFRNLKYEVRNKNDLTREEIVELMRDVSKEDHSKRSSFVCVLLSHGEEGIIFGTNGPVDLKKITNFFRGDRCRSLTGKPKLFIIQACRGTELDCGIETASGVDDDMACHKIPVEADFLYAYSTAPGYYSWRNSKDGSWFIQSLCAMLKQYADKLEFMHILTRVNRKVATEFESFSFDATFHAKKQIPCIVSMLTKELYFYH
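assay system = Procaspase-3 D3A mutant | signal = absorbance at 405 nm, 0 and 120 min | times = 1 h preincubation plus 2 h reaction at 25 °C | repeats = single replicate | read-out = % activation between DMSO and enzyme-spiked controls | medium = Zinc-free HEPES saline buffer with Triton X-100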
Neddylation inh – blocks human cullin neddylation; P61081+Q13564; TR-FRET cullin neddylation, biochemical; calls only at 25 µM; 0.58% of 360,000 active; in the data active = inhibition above about 36%
VIM-2 inh – blocks Pseudomonas aeruginosa VIM-2 metallo-beta-lactamase; purified VIM-2, nitrocefin hydrolysis, epi-absorbance fluorescence; AID 1527; 0.89% of 290,000 active; inhibition, % at 5.6 µM;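 active = inhibition above the mean of all tested compounds plus 3 SD, cutoff set per screening run, cut at about 7.5% in these data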;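 also: red hydrolysis product quenches plate fluorescence so inhibitors raise well fluorescence; 0% = enzyme with DMSO and 100% = DMSO without enzyme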
IMP-1 inh-2 – blocks IMP-1 metallo-beta-lactamase in VIM-2 selectivity screen; shares compounds with VIM-2 inh; purified IMP-1, nitrocefin hydrolysis, epi-absorbance fluorescence; inhibition, % at 5.6 µM; 1,300 tested, under 10 active; AID 1856; call rule not given here;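 also: 0% = enzyme with vehicle and 100% = vehicle without enzyme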
VIM-2 FRET inh – inhibits VIM-2 in FRET assay to exclude epi-absorbance artifacts. 23% of 1,300 active. purified VIM-2, CCF2 FRET substrate hydrolysis. AID 1857. shares compounds with VIM-2 inh. inhibition, % at 5.6 µM;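 active = inhibition above the mean of all tested compounds plus 3 SD, cut at about 19% in these data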;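 also: 0% = VIM-2 plus DMSO and 100% = no enzyme wells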
TEM-1 inh – selectivity counter-screen for VIM-2 inhibitors: E. coli TEM-1 inhibitors | Purified TEM-1, nitrocefin hydrolysis, epi-absorbance fluorescence | inhibition, % at 5.6 µM | 3% of 1,300 active | AID 1866 | shares compounds with VIM-2 inh;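 active = inhibition above that campaign's mean inhibition plus 3 SD, cut at about 0.46% in these data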;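 also: 0% = TEM-1 with DMSO and 100% = TEM-1 with 100 µM potassium clavulanate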
Target sequence (P62593 whole entry, looked up): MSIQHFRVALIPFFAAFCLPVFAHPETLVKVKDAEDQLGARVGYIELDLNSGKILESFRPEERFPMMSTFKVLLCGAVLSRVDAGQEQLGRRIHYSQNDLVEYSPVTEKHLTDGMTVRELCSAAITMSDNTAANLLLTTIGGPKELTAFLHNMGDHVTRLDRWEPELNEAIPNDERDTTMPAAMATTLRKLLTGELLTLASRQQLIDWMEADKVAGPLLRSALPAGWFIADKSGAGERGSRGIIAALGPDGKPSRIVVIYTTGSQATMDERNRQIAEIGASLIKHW
VIM-2 inh conf – confirmation of P. aeruginosa VIM-2 metallo-beta-lactamase inhibitors; shares compounds with VIM-2 inh; AID 2187; 96% of 1,300 active; inhibition, % at 5.6 µM; purified VIM-2, nitrocefin hydrolysis, epi-absorbance;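 active = inhibition of the VIM-2 beta-lactamase enzyme above about 11% from the earlier first-round screen, limit read from the data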;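 also: 0% = VIM-2 with DMSO and 100% = buffer wells without enzyme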
Numbers without * were called inactive; i = inactive; ? = inconclusive; . = no result shown. A selection: hits, their analogues and other compounds. The true share with any hit is near 1.7%.

SMILES	IMP-1 inh-1	proCasp7 act	PolyA inhibitor	proCasp3 act	Neddylation inh	VIM-2 inh	IMP-1 inh-2	VIM-2 FRET inh	TEM-1 inh	VIM-2 inh conf
O=C(O)Cn1cccc1C(=O)c1ccccc1	-2.5	6.0	5.9	1.0	i	33.0*	-2.3	48.9*	-3.6	30.4*
CCCN1C(=O)C(O)(CC(=O)c2cccc(OC)c2)c2ccccc21 (stereo unspecified)	2.3	3.3	-9.0	-0.1	i	-3.7	.	.	.	.
Cc1nc(-c2ccccn2)nc(SCC(=O)c2ccc(F)cc2)c1Cl	-5.7	3.3	12.3	-12.8	i	50.0*	-4.6	-24.3	-5.9	67.4*
C=C(C)CNC(=S)N/N=C(\C)c1ccc(-n2ccnc2)cc1	-4.6	7.2	2.0	-5.0	i	78.9*	-2.8	-8.2	-9.4	87.7*
COc1ccc(C(=O)CSc2nc(-c3ccccn3)nc(C)c2Cl)cc1	-4.5	4.3	-5.0	2.8	i	28.9*	-4.6	-26.1	-6.0	61.0*
CCCc1cc(=O)oc2cc(C)cc(OCC(=O)NCCCn3ccnc3)c12	-3.8	-1.5	13.1	0.9	.	24.5*	-2.5	-9.1	-5.1	38.5*
O=C(COc1ccccc1)NCC(=O)N/N=C/c1ccccc1	-4.2	5.9	10.0	4.7	i	-2.3	.	.	.	.
CC(=O)/C=C\c1cn(-c2ncc(C(F)(F)F)cc2Cl)c2ccccc12	-1.7	3.7	-13.1	0.8	i	-1.7	.	.	.	.
Cc1c(C)c2ccc(OCC(=O)N3CCC[C@@H]3C(=O)O)c(C)c2oc1=O	-4.0	9.2	6.4	9.0	.	41.1*	-3.2	63.7*	-10.6	48.5*
CCCN1CCN(C(=O)C(C)n2nc(C)c3sc4ccccc4c3c2=O)CC1 (stereo unspecified)	-2.6	10.9	15.1	-2.5	i	28.6*	-2.4	-3.6	-4.7	36.4*
CCC1CCCCN1CCN1C(=O)C2C(C(=O)Nc3ccc(OC)cc3)C3C=CC2(O3)C1C(=O)NC1CCCCC1 (stereo unspecified)	-1.1	2.8	-2.3	-0.4	i	-1.2	.	.	.	.
CCN1CCN(CC(=O)n2c3c(c4ccccc42)CC(C)CC3)CC1 (stereo unspecified)	-0.1	-1.9	-7.2	18.4	i	18.7*	-1.1	27.7*	-2.9	28.6*
Cc1ccc2nsnc2c1S(=O)(=O)NC1CC1	-3.0	-7.7	7.6	2.3	i	-2.5	.	.	.	.
CCCCCCCCCCCCN1[C@@H](CC(C)=O)c2cc(C(F)(F)F)ccc2S1(=O)=O	.	7.3	-1.4	12.1	i	.	.	.	.	.
CS(=O)(=O)NCc1ccc(C(=O)NC2CCCCC2)cc1	-0.3	6.8	-15.5	-1.7	i	-1.5	.	.	.	.
CN(CC(=O)Nc1ccc(Cl)cc1)Cc1cc(=O)n2ccsc2n1	-2.6	6.1	17.9	-3.9	i	-4.5	.	.	.	.
O=C(Nc1ccccc1C(F)(F)F)N1CCN(c2ccc3nnc(-c4ccc(F)cc4)n3n2)CC1	-1.5	5.9	12.4	1.3	i	12.4*	-2.9	-1.6	-7.6	6.4
C/C(=N/OC(=O)CC(C)C)c1cc(-c2ccc(Cl)cc2)no1	-2.6	8.9	2.5	-0.9	i	-1.0	.	.	.	.
CCOC(=O)N=S(N)(=O)c1ccccc1 (stereo unspecified)	-1.8	-1.4	21.1	0.4	i	23.1*	-1.9	51.0*	-5.0	33.9*
COc1ccc(-c2cc(C(=O)Nc3ccc(O)cc3)c3ccccc3n2)cc1OC	-2.6	-2.2	-2.8	-2.2	i	-2.8	.	.	.	.
O=C(CSc1ncnc2c1oc1ccccc12)Nc1ccccc1F	-3.2	6.3	16.0	6.2	i	-2.8	.	.	.	.
COc1cnc(-c2ccccn2)nc1Sc1ccccc1Cl	-3.5	1.6	-56.9	0.2	i	0.0	.	.	.	.
COc1ccc(Oc2nc(-c3ccccn3)ncc2OC)cc1	-4.9	11.2	-22.7	0.8	i	16.4*	-3.9	-24.3	-4.7	25.4*
O=C1c2ccccc2C(=O)c2c(NCCCN(CCO)CCO)cccc21	-3.8	.	-2.2	.	i	22.1*	-3.6	-3.2	-13.4	35.7*
Cn1c(C(=O)NCCN2CCc3ccccc3C2)cc2c(=O)n(C)c3ccccc3c21	0.2	1.9	-10.1	-3.4	i	19.0*	-3.1	-1.1	-7.0	27.6*
SMILES	IMP-1 inh-1	proCasp7 act	PolyA inhibitor	proCasp3 act	Neddylation inh	VIM-2 inh	IMP-1 inh-2	VIM-2 FRET inh	TEM-1 inh	VIM-2 inh conf
CCOC(=O)c1ccc2ncc(C(=O)OCC)c(NCCCN3CCOCC3)c2c1	-3.9	4.2	0.9	5.8	i	26.4*	-2.9	0.3	-6.0	53.2*
Cc1nnc2ccc(N3CCN(C(=O)c4ccccc4)CC3)nn12	-1.2	-3.2	26.8	13.6	i	-1.6	.	.	.	.
Cc1ccc(-n2c(-c3nn(C)cc3Cl)n[nH]c2=S)cc1	-3.8	-5.6	4.1	-18.5	i	17.0*	-2.4	50.0*	-6.7	30.9*
CCOC(=O)N=S(N)(=O)c1ccc(Cl)cc1 (stereo unspecified)	0.3	1.9	11.7	9.3	i	15.5*	1.4	32.5*	-4.5	26.4*
COc1ccc(CSc2nc(C)cc(C)c2C#N)cc1	-2.1	7.8	-5.5	10.3	i	-1.5	.	.	.	.
COCCCN1CC(=O)N2C(c3ccc(C)cc3)c3[nH]c4ccccc4c3C[C@H]2C1=O (stereo partly specified)	-0.1	12.2	-20.5	5.9	i	-1.0	.	.	.	.
Cc1cc(OCC(=O)NCCCn2ccnc2)c2c(C)cc(=O)oc2c1	-1.8	-8.7	-2.7	4.3	.	28.1*	-3.9	-2.6	-4.9	35.5*
CCc1nc(N2CCN(C(=O)c3ccco3)CC2)c2oc3ccccc3c2n1	-0.8	-6.2	-15.0	8.3	i	33.5*	-2.5	2.2	-6.5	40.8*
C(#CCN1CCCC1)CC(c1ccccc1)c1ccccc1	-1.0	3.4	-7.4	11.6	i	-1.9	.	.	.	.
Cc1c(OCC(=O)N2CCC(C(N)=O)CC2)ccc2c3c(c(=O)oc12)CCC3	-3.8	6.7	0.9	4.3	i	22.8*	-2.1	1.9	-18.7	43.3*
O=C(NCc1ccc(F)cc1)c1cc(C2CCCCN2S(=O)(=O)c2cccc3cccnc23)on1 (stereo unspecified)	.	.	.	.	i	.	.	.	.	.
Cc1cc(C)c2c(n1)nn1c(NCCCN(C)C)cc(C)nc21	-2.4	0.6	6.9	-9.2	.	19.2*	-3.9	-3.0	-6.9	30.8*
O=C(CC(C(=O)O)c1cccc(Cl)c1Cl)c1ccccc1 (stereo unspecified)	1.5	-7.6	5.6	-7.4	i	14.7*	-1.8	28.6*	-5.1	17.8*
